# Laboratory results reported in ChEMBL document CHEMBL4689842, “EUbOPEN Chemogenomics Library wave 1” (2021).
# System: U2OS
# Test: Multiplex assay against U2OS
# Assay type: toxicity, cell-based
# Details: human
# Procedure, shortened: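 Values for tubulin, mitochondrial-mass and membrane-permeability phenotypes are per cents of cells with healthy nuclei. These cells were identified by CellPathfinder machine-learning gating of live cells that had been stained at seeding with Hoechst33342, BioTracker Green Microtubule Cytoskeleton Dye, MitoTracker Red and Annexin V Alexa Fluor 680 and imaged on a CQ1 microscope at 37°C and 5% CO2 after compound addition. The gating first set Hoechst high-intensity objects apart from normal cells, then split normal cells into healthy, pyknosed or fragmented nuclei, and pyknosed cells into mitotic or apoptotic.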
# [1] = 12 h, 1 µM, compound concentration 1 uM, replicate 1
# [2] = 12 h, 1 µM, compound concentration 1 uM, replicate 2
# [3] = 12 h, 10 µM, compound concentration 10 uM, replicate 1
# [4] = 12 h, 10 µM, compound concentration 10 uM, replicate 2
# [5] = 24 h, 1 µM, compound concentration 1 uM, replicate 1
# [6] = 24 h, 1 µM, compound concentration 1 uM, replicate 2
# [7] = 24 h, 10 µM, compound concentration 10 uM, replicate 1
# [8] = 24 h, 10 µM, compound concentration 10 uM, replicate 2
# [9] = 48 h, 1 µM, compound concentration 1 uM, replicate 1
# [10] = 48 h, 1 µM, compound concentration 1 uM, replicate 2
# [11] = 48 h, 10 µM, compound concentration 10 uM, replicate 1
# [12] = 48 h, 10 µM, compound concentration 10 uM, replicate 2
smiles,measurement,setting,value
S=C(NCCCc1c[nH]cn1)NCCCN(Cc1ccc(Cl)c(Cl)c1)c1ccc(Br)cn1,Population Apoptotic (%),[1],56%
same,Population Fragmented Nuclei (%),[1],9%
same,Population Healthy Nuclei (%),[1],76%
same,Population Hoechst High Intensity Objects (%),[1],9%
same,Population Membrane Permeable-Phenotype (%),[1],7%
same,Population Mitochondria Different-Phenotype (%),[1],31%
same,Population Mitotic Cells (%),[1],43%
same,Population Normal (%),[1],90%
same,Population Pyknosed Nuclei (%),[1],13%
same,Population Tubulin-Different-Phenotype (%),[1],32%
same,Total Cell Count,[1],193
same,Population Apoptotic (%),[2],0%
same,Population Fragmented Nuclei (%),[2],17%
same,Population Healthy Nuclei (%),[2],82%
same,Population Hoechst High Intensity Objects (%),[2],15%
same,Population Membrane Permeable-Phenotype (%),[2],8%
same,Population Mitochondria Different-Phenotype (%),[2],8%
same,Population Mitotic Cells (%),[2],0%
same,Population Normal (%),[2],84%
same,Population Pyknosed Nuclei (%),[2],0%
same,Population Tubulin-Different-Phenotype (%),[2],4%
same,Total Cell Count,[2],79
same,Population Apoptotic (%),[3],88%
same,Population Fragmented Nuclei (%),[3],47%
same,Population Healthy Nuclei (%),[3],4%
same,Population Hoechst High Intensity Objects (%),[3],15%
same,Population Mitotic Cells (%),[3],11%
same,Population Normal (%),[3],84%
same,Population Pyknosed Nuclei (%),[3],48%
same,Total Cell Count,[3],133
same,Population Apoptotic (%),[4],93%
same,Population Fragmented Nuclei (%),[4],25%
same,Population Healthy Nuclei (%),[4],2%
same,Population Hoechst High Intensity Objects (%),[4],11%
same,Population Membrane Permeable-Phenotype (%),[4],100%
same,Population Mitochondria Different-Phenotype (%),[4],100%
same,Population Mitotic Cells (%),[4],6%
same,Population Normal (%),[4],88%
same,Population Pyknosed Nuclei (%),[4],72%
same,Population Tubulin-Different-Phenotype (%),[4],100%
same,Total Cell Count,[4],33
same,Population Apoptotic (%),[5],66%
same,Population Fragmented Nuclei (%),[5],10%
same,Population Healthy Nuclei (%),[5],76%
same,Population Hoechst High Intensity Objects (%),[5],6%
same,Population Membrane Permeable-Phenotype (%),[5],6%
same,Population Mitochondria Different-Phenotype (%),[5],10%
same,Population Mitotic Cells (%),[5],33%
same,Population Normal (%),[5],93%
same,Population Pyknosed Nuclei (%),[5],12%
same,Population Tubulin-Different-Phenotype (%),[5],14%
same,Total Cell Count,[5],199
same,Population Apoptotic (%),[6],0%
same,Population Fragmented Nuclei (%),[6],19%
same,Population Healthy Nuclei (%),[6],80%
same,Population Hoechst High Intensity Objects (%),[6],8%
same,Population Membrane Permeable-Phenotype (%),[6],16%
same,Population Mitochondria Different-Phenotype (%),[6],8%
same,Population Mitotic Cells (%),[6],0%
same,Population Normal (%),[6],91%
same,Population Pyknosed Nuclei (%),[6],0%
same,Population Tubulin-Different-Phenotype (%),[6],20%
same,Total Cell Count,[6],79
same,Population Apoptotic (%),[7],97%
same,Population Fragmented Nuclei (%),[7],44%
same,Population Healthy Nuclei (%),[7],5%
same,Population Hoechst High Intensity Objects (%),[7],21%
same,Population Membrane Permeable-Phenotype (%),[7],100%
same,Population Mitochondria Different-Phenotype (%),[7],100%
same,Population Mitotic Cells (%),[7],2%
same,Population Normal (%),[7],78%
same,Population Pyknosed Nuclei (%),[7],49%
same,Population Tubulin-Different-Phenotype (%),[7],100%
same,Total Cell Count,[7],149
same,Population Apoptotic (%),[8],100%
same,Population Fragmented Nuclei (%),[8],12%
same,Population Healthy Nuclei (%),[8],24%
same,Population Hoechst High Intensity Objects (%),[8],25%
same,Population Membrane Permeable-Phenotype (%),[8],94%
same,Population Mitochondria Different-Phenotype (%),[8],88%
same,Population Mitotic Cells (%),[8],0%
same,Population Normal (%),[8],74%
same,Population Pyknosed Nuclei (%),[8],62%
same,Population Tubulin-Different-Phenotype (%),[8],88%
same,Total Cell Count,[8],34
same,Population Apoptotic (%),[9],28%
same,Population Fragmented Nuclei (%),[9],10%
same,Population Healthy Nuclei (%),[9],58%
same,Population Hoechst High Intensity Objects (%),[9],8%
same,Population Membrane Permeable-Phenotype (%),[9],6%
same,Population Mitochondria Different-Phenotype (%),[9],11%
same,Population Mitotic Cells (%),[9],72%
same,Population Normal (%),[9],91%
same,Population Pyknosed Nuclei (%),[9],30%
same,Population Tubulin-Different-Phenotype (%),[9],10%
same,Total Cell Count,[9],211
same,Population Apoptotic (%),[10],22%
same,Population Fragmented Nuclei (%),[10],21%
same,Population Healthy Nuclei (%),[10],54%
same,Population Hoechst High Intensity Objects (%),[10],13%
same,Population Membrane Permeable-Phenotype (%),[10],5%
same,Population Mitochondria Different-Phenotype (%),[10],10%
same,Population Mitotic Cells (%),[10],77%
same,Population Normal (%),[10],86%
same,Population Pyknosed Nuclei (%),[10],24%
same,Population Tubulin-Different-Phenotype (%),[10],15%
same,Total Cell Count,[10],76
same,Population Apoptotic (%),[11],92%
same,Population Fragmented Nuclei (%),[11],50%
same,Population Healthy Nuclei (%),[11],2%
same,Population Hoechst High Intensity Objects (%),[11],22%
same,Population Membrane Permeable-Phenotype (%),[11],50%
same,Population Mitochondria Different-Phenotype (%),[11],100%
same,Population Mitotic Cells (%),[11],7%
same,Population Normal (%),[11],77%
same,Population Pyknosed Nuclei (%),[11],46%
same,Population Tubulin-Different-Phenotype (%),[11],100%
same,Total Cell Count,[11],177
same,Population Apoptotic (%),[12],100%
same,Population Fragmented Nuclei (%),[12],31%
same,Population Healthy Nuclei (%),[12],41%
same,Population Hoechst High Intensity Objects (%),[12],30%
same,Population Membrane Permeable-Phenotype (%),[12],92%
same,Population Mitochondria Different-Phenotype (%),[12],89%
same,Population Mitotic Cells (%),[12],0%
same,Population Normal (%),[12],69%
same,Population Pyknosed Nuclei (%),[12],26%
same,Population Tubulin-Different-Phenotype (%),[12],92%
same,Total Cell Count,[12],43
Cl.Oc1ccc2c3c1O[C@H]1c4[nH]c5c(c4C[C@@]4(O)[C@@H](C2)N(CC2CC2)CC[C@]314)C[C@@]1(O)[C@H]2Cc3ccc(O)c4c3[C@@]1(CCN2CC1CC1)[C@H]5O4,Population Apoptotic (%),[1],38%
same,Population Fragmented Nuclei (%),[1],9%
same,Population Healthy Nuclei (%),[1],79%
same,Population Hoechst High Intensity Objects (%),[1],6%
same,Population Membrane Permeable-Phenotype (%),[1],9%
same,Population Mitochondria Different-Phenotype (%),[1],15%
same,Population Mitotic Cells (%),[1],61%
same,Population Normal (%),[1],93%
same,Population Tubulin-Different-Phenotype (%),[1],14%
same,Total Cell Count,[1],105
same,Population Apoptotic (%),[2],42%
same,Population Fragmented Nuclei (%),[2],3%
same,Population Healthy Nuclei (%),[2],86%
same,Population Hoechst High Intensity Objects (%),[2],9%
same,Population Membrane Permeable-Phenotype (%),[2],10%
same,Population Mitochondria Different-Phenotype (%),[2],19%
same,Population Mitotic Cells (%),[2],57%
same,Population Normal (%),[2],90%
same,Population Pyknosed Nuclei (%),[2],10%
same,Population Tubulin-Different-Phenotype (%),[2],17%
same,Total Cell Count,[2],97
same,Population Apoptotic (%),[3],57%
same,Population Fragmented Nuclei (%),[3],14%
same,Population Healthy Nuclei (%),[3],73%
same,Population Hoechst High Intensity Objects (%),[3],6%
same,Population Membrane Permeable-Phenotype (%),[3],6%
same,Population Mitochondria Different-Phenotype (%),[3],10%
same,Population Mitotic Cells (%),[3],42%
same,Population Normal (%),[3],93%
same,Population Pyknosed Nuclei (%),[3],12%
same,Population Tubulin-Different-Phenotype (%),[3],3%
same,Total Cell Count,[3],183
same,Population Apoptotic (%),[4],93%
same,Population Fragmented Nuclei (%),[4],12%
same,Population Healthy Nuclei (%),[4],48%
same,Population Hoechst High Intensity Objects (%),[4],7%
same,Population Membrane Permeable-Phenotype (%),[4],52%
same,Population Mitochondria Different-Phenotype (%),[4],26%
same,Population Mitotic Cells (%),[4],6%
same,Population Normal (%),[4],92%
same,Population Pyknosed Nuclei (%),[4],38%
same,Population Tubulin-Different-Phenotype (%),[4],89%
same,Total Cell Count,[4],73
same,Population Apoptotic (%),[5],30%
same,Population Fragmented Nuclei (%),[5],7%
same,Population Healthy Nuclei (%),[5],80%
same,Population Hoechst High Intensity Objects (%),[5],3%
same,Population Membrane Permeable-Phenotype (%),[5],6%
same,Population Mitochondria Different-Phenotype (%),[5],12%
same,Population Mitotic Cells (%),[5],69%
same,Population Normal (%),[5],96%
same,Population Pyknosed Nuclei (%),[5],11%
same,Population Tubulin-Different-Phenotype (%),[5],9%
same,Total Cell Count,[5],113
same,Population Apoptotic (%),[6],25%
same,Population Fragmented Nuclei (%),[6],3%
same,Population Healthy Nuclei (%),[6],91%
same,Population Hoechst High Intensity Objects (%),[6],4%
same,Population Membrane Permeable-Phenotype (%),[6],10%
same,Population Mitochondria Different-Phenotype (%),[6],13%
same,Population Mitotic Cells (%),[6],75%
same,Population Normal (%),[6],95%
same,Population Pyknosed Nuclei (%),[6],4%
same,Population Tubulin-Different-Phenotype (%),[6],18%
same,Total Cell Count,[6],94
same,Population Apoptotic (%),[7],55%
same,Population Fragmented Nuclei (%),[7],9%
same,Population Healthy Nuclei (%),[7],80%
same,Population Hoechst High Intensity Objects (%),[7],3%
same,Population Membrane Permeable-Phenotype (%),[7],3%
same,Population Mitochondria Different-Phenotype (%),[7],8%
same,Population Mitotic Cells (%),[7],45%
same,Population Normal (%),[7],96%
same,Population Pyknosed Nuclei (%),[7],10%
same,Population Tubulin-Different-Phenotype (%),[7],5%
same,Total Cell Count,[7],231
same,Population Apoptotic (%),[8],76%
same,Population Fragmented Nuclei (%),[8],13%
same,Population Healthy Nuclei (%),[8],58%
same,Population Hoechst High Intensity Objects (%),[8],13%
same,Population Membrane Permeable-Phenotype (%),[8],48%
same,Population Mitochondria Different-Phenotype (%),[8],33%
same,Population Mitotic Cells (%),[8],23%
same,Population Normal (%),[8],86%
same,Population Pyknosed Nuclei (%),[8],28%
same,Population Tubulin-Different-Phenotype (%),[8],77%
same,Total Cell Count,[8],91
same,Population Apoptotic (%),[9],22%
same,Population Fragmented Nuclei (%),[9],4%
same,Population Hoechst High Intensity Objects (%),[9],3%
same,Population Membrane Permeable-Phenotype (%),[9],2%
same,Population Mitochondria Different-Phenotype (%),[9],11%
same,Population Mitotic Cells (%),[9],77%
same,Population Normal (%),[9],96%
same,Population Pyknosed Nuclei (%),[9],8%
same,Population Tubulin-Different-Phenotype (%),[9],11%
same,Total Cell Count,[9],107
same,Population Apoptotic (%),[10],14%
same,Population Fragmented Nuclei (%),[10],6%
same,Population Healthy Nuclei (%),[10],87%
same,Population Hoechst High Intensity Objects (%),[10],4%
same,Population Membrane Permeable-Phenotype (%),[10],9%
same,Population Mitochondria Different-Phenotype (%),[10],16%
same,Population Mitotic Cells (%),[10],85%
same,Population Normal (%),[10],95%
same,Population Pyknosed Nuclei (%),[10],5%
same,Population Tubulin-Different-Phenotype (%),[10],14%
same,Total Cell Count,[10],96
same,Population Apoptotic (%),[11],47%
same,Population Fragmented Nuclei (%),[11],4%
same,Population Healthy Nuclei (%),[11],89%
same,Population Hoechst High Intensity Objects (%),[11],3%
same,Population Membrane Permeable-Phenotype (%),[11],1%
same,Population Mitochondria Different-Phenotype (%),[11],9%
same,Population Mitotic Cells (%),[11],52%
same,Population Normal (%),[11],96%
same,Population Pyknosed Nuclei (%),[11],6%
same,Population Tubulin-Different-Phenotype (%),[11],4%
same,Total Cell Count,[11],365
same,Population Apoptotic (%),[12],60%
same,Population Fragmented Nuclei (%),[12],11%
same,Population Healthy Nuclei (%),[12],73%
same,Population Hoechst High Intensity Objects (%),[12],8%
same,Population Membrane Permeable-Phenotype (%),[12],30%
same,Population Mitochondria Different-Phenotype (%),[12],34%
same,Population Mitotic Cells (%),[12],40%
same,Population Normal (%),[12],91%
same,Population Pyknosed Nuclei (%),[12],15%
same,Population Tubulin-Different-Phenotype (%),[12],84%
same,Total Cell Count,[12],129
